Source: ChEMBL document CHEMBL3045304, “Sesquiterpene lactones with potential use as natural herbicide models. 2. guaianolides” (2000)
Calls of active or inactive are those of the source. The calls are words filed in the database; no cut-off is given here.

Key:
Lactuca sativa [1] = assay: Stimulation of hypocotyl length of Lactuca sativa cv. Roman (lettuce) at 0.1 mM or 1 mM after 5 days relative to untreated control; format: functional
Procedure, shortened: (§1)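 Lettuce and tomato seeds, 25 per dish on filter paper, received 5 mL test solution. Incubation was 5 days in the dark at 25 °C, with four replicates per concentration. Solutions were made at 10^-3 or 10^-4 M in 10 mM MES, diluted serially, and adjusted to pH 6.0. Parallel controls were run. Results are % difference from control.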

Solanum lycopersicum [2] = assay: Inhibition of root length of Solanum lycopersicum cv. Tres Cantos (tomato) at 0.1 mM or 1 mM after 5 days relative to untreated control; format: functional; procedure, shortened: as §1
Solanum lycopersicum [3] = assay: Stimulation of hypocotyl length of Solanum lycopersicum cv. Tres Cantos (tomato) at 0.1 mM or 1 mM after 5 days relative to untreated control; format: functional; procedure, shortened: as §1
Lepidium sativum [4] = assay: Stimulation of hypocotyl length of Lepidium sativum at 0.1 mM or 1 mM after 5 days relative to untreated control; format: functional
Triticum aestivum [5] = assay: Inhibition of root length of Triticum aestivum cv. Cortex (wheat) at 0.1 mM or 1 mM after 5 days relative to untreated control; format: functional
Procedure, shortened: (§2)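 Wheat: 10 seeds per dish on filter paper with 5 mL test solution, 5 days in the dark at 25 °C, 10 replicates per concentration. Stock test solutions were 10^-3 or 10^-4 M in 10 mM MES, with lower levels made by dilution, all at pH 6.0. Parallel controls were run. Output is % difference from control.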

Triticum aestivum [6] = assay: Stimulation of hypocotyl length of Triticum aestivum cv. Cortex (wheat) at 0.1 mM or 1 mM after 5 days relative to untreated control; format: functional; procedure, shortened: as §2
Allium cepa [7] = assay: Stimulation of root length of Allium cepa cv. Valenciana (onion) at 0.1 mM or 1 mM after 5 days relative to untreated control; format: functional
Solanum lycopersicum [8] = assay: Inhibition of hypocotyl length of Solanum lycopersicum cv. Tres Cantos (tomato) at 0.1 mM or 1 mM after 5 days relative to untreated control; format: functional; procedure, shortened: as §1
Triticum aestivum [9] = assay: Stimulation of germination of Triticum aestivum cv. Cortex (wheat) at 0.1 mM or 1 mM after 5 days relative to untreated control; format: functional; procedure, shortened: as §2
Solanum lycopersicum [10] = assay: Inhibition of germination of Solanum lycopersicum cv. Tres Cantos (tomato) at 0.1 mM or 1 mM after 5 days relative to untreated control; format: functional; procedure, shortened: as §1
Allium cepa [11] = assay: Inhibition of hypocotyl length of Allium cepa cv. Valenciana (onion) at 0.1 mM or 1 mM after 5 days relative to untreated control; format: functional
Allium cepa [12] = assay: Inhibition of root length of Allium cepa cv. Valenciana (onion) at 0.1 mM or 1 mM after 5 days relative to untreated control; format: functional
Lepidium sativum [13] = assay: Inhibition of hypocotyl length of Lepidium sativum at 0.1 mM or 1 mM after 4 days relative to untreated control
Lepidium sativum [14] = assay: Inhibition of root length of Lepidium sativum at 0.1 mM or 1 mM after 4 days relative to untreated control
Lepidium sativum [15] = assay: Inhibition of germination of Lepidium sativum at 0.1 mM or 1 mM after 4 days relative to untreated control; set-up: scale not given: the % may be the effect or the level left
Solanum lycopersicum [16] = assay: Stimulation of root length of Solanum lycopersicum cv. Tres Cantos (tomato) at 0.1 mM or 1 mM after 5 days relative to untreated control; format: functional; procedure, shortened: as §1
Allium cepa [17] = assay: Stimulation of germination of Allium cepa cv. Valenciana (onion) at 0.1 mM or 1 mM after 7 days relative to untreated control
Triticum aestivum [18] = assay: Inhibition of hypocotyl length of Triticum aestivum cv. Cortex (wheat) at 0.1 mM or 1 mM after 5 days relative to untreated control; format: functional; procedure, shortened: as §2
Lactuca sativa [19] = assay: Stimulation of root length of Lactuca sativa cv. Roman (lettuce) at 0.1 mM or 1 mM after 5 days relative to untreated control; format: functional; procedure, shortened: as §1
Lactuca sativa [20] = assay: Inhibition of root length of Lactuca sativa cv. Roman (lettuce) at 0.1 mM or 1 mM after 5 days relative to untreated control; format: functional; procedure, shortened: as §1
Lactuca sativa [21] = assay: Stimulation of germination of Lactuca sativa cv. Roman (lettuce) at 0.1 mM or 1 mM after 5 days relative to untreated control; format: functional; procedure, shortened: as §1
Triticum aestivum [22] = assay: Stimulation of root length of Triticum aestivum cv. Cortex (wheat) at 0.1 mM or 1 mM after 5 days relative to untreated control; format: functional; procedure, shortened: as §2
Allium cepa [23] = assay: Stimulation of hypocotyl length of Allium cepa cv. Valenciana (onion) at 0.1 mM or 1 mM after 5 days relative to untreated control; format: functional
Triticum aestivum [24] = assay: Inhibition of germination of Triticum aestivum cv. Cortex (wheat) at 0.1 mM or 1 mM after 5 days relative to untreated control; format: functional; procedure, shortened: as §2
Solanum lycopersicum [25] = assay: Stimulation of germination of Solanum lycopersicum cv. Tres Cantos (tomato) at 0.1 mM or 1 mM after 5 days relative to untreated control; format: functional; procedure, shortened: as §1
Lactuca sativa [26] = assay: Inhibition of germination of Lactuca sativa cv. Roman (lettuce) at 0.1 mM or 1 mM after 5 days relative to untreated control; format: functional; procedure, shortened: as §1
Allium cepa [27] = assay: Inhibition of germination of Allium cepa cv. Valenciana (onion) at 0.1 mM or 1 mM after 5 days relative to untreated control; format: functional
Lepidium sativum [28] = assay: Inhibition of germination of Lepidium sativum at 0.1 mM or 1 mM after 5 days relative to untreated control; format: functional
Lactuca sativa [29] = assay: Inhibition of hypocotyl length of Lactuca sativa cv. Roman (lettuce) at 0.1 mM or 1 mM after 5 days relative to untreated control; format: functional; procedure, shortened: as §1
Lepidium sativum [30] = assay: Stimulation of root length of Lepidium sativum at 0.1 mM or 1 mM after 5 days relative to untreated control; format: functional

## C=C1CC[C@H]2C(=C)CC[C@@H]3[C@H](OC(=O)[C@H]3CO)[C@@H]12
Lactuca sativa [1]
  Activity: inactive
Solanum lycopersicum [2]
  inhibition (INH): >40%
Solanum lycopersicum [3]
  Activity: >40%
Lepidium sativum [4]
  Activity: >40%
Triticum aestivum [5]
  inhibition (INH): 20%
Triticum aestivum [6]
  Activity: 20%
Allium cepa [7]
  Activity: >40%
Solanum lycopersicum [8]
  inhibition (INH): >40%
Triticum aestivum [9]
  Activity: <=20%
Solanum lycopersicum [10]
  inhibition: inactive
Allium cepa [11]
  inhibition (INH): >40%
Allium cepa [12]
  inhibition (INH): >40%
Lepidium sativum [13]
  inhibition (INH): >40%
Lepidium sativum [14]
  inhibition (INH): >40%
Lepidium sativum [15]
  Activity: <20%
Solanum lycopersicum [16]
  Activity: >40%
Allium cepa [17]
  Activity: inactive
Triticum aestivum [18]
  inhibition (INH): 20%
Lactuca sativa [19]
  Activity: 20%
Lactuca sativa [20]
  inhibition (INH): 20%
Lactuca sativa [21]
  Activity: <20%
Triticum aestivum [22]
  Activity: 20%
Allium cepa [23]
  Activity: >40%
Triticum aestivum [24]
  inhibition (INH): <=20%
Solanum lycopersicum [25]
  Activity: inactive
Lactuca sativa [26]
  inhibition (INH): <20%
Allium cepa [27]
  inhibition: inactive
Lepidium sativum [28]
  inhibition (INH): <20%
Lactuca sativa [29]
  inhibition: inactive
Lepidium sativum [30]
  Activity: >40%

## COc1nc(C)nc(NC(=O)NS(=O)(=O)c2ccccc2OCCCl)n1 [LOGRAN]
Lactuca sativa [1]
  Activity: >40%
Solanum lycopersicum [2]
  inhibition (INH): >40%
Solanum lycopersicum [3]
  Activity: >40%
Lepidium sativum [4]
  Activity: >40%
Triticum aestivum [5]
  inhibition (INH): 20%
Triticum aestivum [6]
  Activity: 20%
Allium cepa [7]
  Activity: >40%
Solanum lycopersicum [8]
  inhibition (INH): >40%
Triticum aestivum [9]
  Activity: 20%
Solanum lycopersicum [10]
  inhibition: inactive
Allium cepa [11]
  inhibition (INH): >40%
Allium cepa [12]
  inhibition (INH): >40%
Lepidium sativum [13]
  inhibition (INH): >40%
Lepidium sativum [14]
  inhibition (INH): >40%
Lepidium sativum [15]
  Activity: 20%
Solanum lycopersicum [16]
  Activity: >40%
Allium cepa [17]
  Activity: inactive
Triticum aestivum [18]
  inhibition (INH): 20%
Lactuca sativa [19]
  Activity: >40%
Lactuca sativa [20]
  inhibition (INH): >40%
Lactuca sativa [21]
  Activity: >40%
Triticum aestivum [22]
  Activity: 20%
Allium cepa [23]
  Activity: >40%
Triticum aestivum [24]
  inhibition (INH): 20%
Solanum lycopersicum [25]
  Activity: inactive
Lactuca sativa [26]
  inhibition (INH): >40%
Allium cepa [27]
  inhibition: inactive
Lepidium sativum [28]
  inhibition (INH): 20%
Lactuca sativa [29]
  inhibition (INH): >40%
Lepidium sativum [30]
  Activity: >40%
